Test results published in article PMC3244355 (Journal of the American Chemical Society, 2011).

Key:
photophysical properties = assay type: physicochemical
Summary of the method: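 Samples are prepared at 20 μM. Dye–inhibitor conjugate spectra are recorded in 1% DMSO/PBS, pH 7.4, at 25 °C with excitation at 405 nm. Tabulated dye entries are excited at their λmax. Absorption maximum, molar absorptivity, emission maximum and fluorescence quantum yield are reported.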

solubility = assay type: physicochemical; settings: variety of solvents
HeLa cells [1] = experiment: cell-based assay for bipolar spindle assembly / mitotic arrest; design: species or system human; settings: 4 h; for spindle morphology: HeLa cells, fixed, anti-tubulin antibodies; for EC50: Homo sapiens, HeLa, read-out: EC50 for mitotic arrest in cell-based assay
Summary of the method: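 HeLa cells are incubated for 4 h with the test compound, alongside an untreated control. They are then fixed and probed with anti-tubulin antibodies, with DNA counterstained. Spindle organization (bipolar vs. monopolar spindle formation) is assessed by fluorescence microscopy.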

[2] = biological target: T1, purified human KSP motor domain (Homo sapiens, UniProt P52732); experiment: in vitro biochemical assay for microtubule-stimulated KSP ATPase activity
T1 sequence (P52732 18-359 limits assumed): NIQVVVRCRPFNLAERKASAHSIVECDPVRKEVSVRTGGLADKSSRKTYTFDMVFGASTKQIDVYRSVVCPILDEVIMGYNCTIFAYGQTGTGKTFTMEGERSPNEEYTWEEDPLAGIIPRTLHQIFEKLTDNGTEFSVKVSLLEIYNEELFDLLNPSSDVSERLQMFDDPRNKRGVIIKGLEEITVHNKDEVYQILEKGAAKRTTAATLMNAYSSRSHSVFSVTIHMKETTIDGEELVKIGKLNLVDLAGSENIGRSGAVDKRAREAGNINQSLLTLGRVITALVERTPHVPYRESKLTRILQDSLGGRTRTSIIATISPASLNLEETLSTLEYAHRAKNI

[3] = chemical stability in aqueous buffer solution; assay type: physicochemical; settings: pH 4–9, several days at ambient temperature
Summary of the method: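 The test dye is held in aqueous buffer across pH 4–9 at ambient temperature for several days. Absorbance/emission properties are monitored, and the solution is checked for decomposition.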

HeLa cells [4] = experiment: membrane permeability and localization of free dyes, live-cell imaging; assay type: cell-based, human; settings: living HeLa cells, 20 μM, 60 minutes, with AlexaFluor546-BSA endocytosis marker
Summary of the method: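 Live HeLa cells are incubated for 1 h in 20 μM test dye, with 100 μg/mL AlexaFluor546-labeled BSA as a fluid-phase endocytosis marker. Cells are washed free of dye and imaged live by epifluorescence microscopy using a custom filter set matched to 395/500 excitation/emission. Merged images are used to compare dye distribution with marker-containing endosomal vesicles.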

HeLa cells [5] = experiment: toxicity / cell viability of dye-treated cells; assay type: cell-based, human; settings: cells treated for up to 6 h with 100 μM dye
[6] = MeOH, 20 μM sample, excited at λmax
[7] = conjugates, 20 μM in 1% DMSO/PBS, pH 7.4 at 25 °C
[8] = conjugates, 20 μM in 1% DMSO/PBS, pH 7.4 at 25 °C, excited at 405 nm
[9] = 1%DMSO/PBS pH 7.4, 20 μM sample
[10] = 1%DMSO/PBS pH 7.4, 20 μM sample, excited at λmax
[11] = Acetone, 20 μM sample, excited at λmax
[12] = CH2Cl2, 20 μM sample, excited at λmax
[13] = Toluene, 20 μM sample, excited at λmax

F[B-]1(F)N2C=C(Br)C=CC2=N[N+]1=Cc1ccccc1 [Compound 10, 2-Benzylidene-6-bromo-3,3-difluoro-2,3-dihydro-[1,2,4,3]triazaborolo[4,5-a]pyridin-2-ium-3-uide]
Φf (photophysical properties; MeOH, 20 μM sample): 0.31
ε (photophysical properties; MeOH, 20 μM sample): 22 600 M^−1cm^−1
λmax (photophysical properties; MeOH, 20 μM sample): 471 nm
λemi (photophysical properties; [6]): 539 nm

F[B-]1(F)N2C=C(n3cc(-c4ccccc4)nn3)C=CC2=N[N+]1=Cc1ccc(-c2cccs2)cc1 [Compound 12, 3,3-Difluoro-6-(4-phenyl-1H-1,2,3-triazol-1-yl)-2-(4-(thiophen-2-yl)benzylidene)-2,3-dihydro-[1,2,4,3]triazaborolo[4,5-a]pyridin-2-ium-3-uide]
Φf (photophysical properties; MeOH, 20 μM sample): 0.37
ε (photophysical properties; MeOH, 20 μM sample): 33 800 M^−1cm^−1
λmax (photophysical properties; MeOH, 20 μM sample): 491 nm
λemi (photophysical properties; [6]): 572 nm

CC(C)=[N+]1N=C2C=CC(I)=CN2[B-]1(F)F [Compound 18, 3,3-Difluoro-6-iodo-2-(propan-2-ylidene)-2,3-dihydro-[1,2,4,3]triazaborolo[4,5-a]pyridin-2-ium-3-uide]
Φf (photophysical properties; MeOH, 20 μM sample): 0.20
ε (photophysical properties; MeOH, 20 μM sample): 8 300 M^−1cm^−1
λmax (photophysical properties; MeOH, 20 μM sample): 400 nm
λemi (photophysical properties; [6]): 496 nm
solubility in solvents (solubility): soluble in a variety of solvents

COc1ccc(C(SCC(N)C(=O)NCCC#CC2=CN3C(=N[N+](=C(C)C)[B-]3(F)F)C=C2)(c2ccccc2)c2ccccc2)cc1 (stereo not drawn) [Compound 25, 6-(4-(2-Amino-3-((4-methoxyphenyl)diphenylmethylthio)propanamido)but-1-ynyl)-3,3-difluoro-2-(propan-2-ylidene)-2,3-dihydro-[1,2,4,3]triazaborolo[4,5-a]pyridin-2-ium-3-uide]
ε (photophysical properties; [7]): 9 900
λmax (photophysical properties; [7]): 400 nm
Φf (photophysical properties; [8]): 0.31
λemi (photophysical properties; [8]): 489 nm
spindle morphology (HeLa cells [1]): dose-dependent formation of monopolar spindles
EC50 (HeLa cells [1]): 1130 nM
IC50 [2]: 850 nM

F[B-]1(F)N2C=CC=CC2=N[N+]1=Cc1ccc(-c2cccs2)cc1 [Compound 2, 3,3-Difluoro-2-(4-(thiophen-2-yl)benzylidene)-2,3-dihydro-[1,2,4,3]triazaborolo[4,5-a]pyridine-2-ium-3-uide]
Φf (photophysical properties; MeOH, 20 μM sample): 0.75
ε (photophysical properties; MeOH, 20 μM sample): 28 800 M^−1cm^−1
λmax (photophysical properties; MeOH, 20 μM sample): 472 nm
λemi (photophysical properties; [6]): 551 nm

COc1ccc(C(SCC(N)C(=O)NCCC#CC2=CN3C(=N[N+](=C(C)C)[B-]3(OC)OC)C=C2)(c2ccccc2)c2ccccc2)cc1 (stereo not drawn) [Compound 26, 6-(4-(2-Amino-3-((4-methoxyphenyl)diphenylmethylthio)propanamido)-but-1-ynyl)-3,3-dimethoxy-2-(propan-2-ylidene)-2,3-dihydro-[1,2,4,3]triazaborolo[4,5-a]pyridin-2-ium-3-uide]
ε (photophysical properties; [7]): 12 900
λmax (photophysical properties; [7]): 400 nm
Φf (photophysical properties; [8]): 0.29
λemi (photophysical properties; [8]): 486 nm
spindle morphology (HeLa cells [1]): dose-dependent formation of monopolar spindles
EC50 (HeLa cells [1]): 1030 nM
IC50 [2]: 600 nM

COc1ccc(C(SCC(N)C(=O)NCCOCCN)(c2ccccc2)c2ccccc2)cc1 (stereo not drawn) [Compound 27, 2-Amino-N-(2-(2-aminoethoxy)ethyl)-3-((4-methoxyphenyl)diphenylmethylthio)propanamide]
EC50 (HeLa cells [1]): 580 nM
IC50 [2]: 750 nM

COc1ccc(C(SC[C@H](N)C(=O)O)(c2ccccc2)c2ccccc2)cc1 [Compound 19, reference compound]
spindle morphology (HeLa cells [1]): dose-dependent formation of monopolar spindles

CC(C)=[N+]1N=C2C=CC(Br)=CN2[B-]1(F)F [Compound 16, 6-Bromo-3,3-difluoro-2-(propan-2-ylidene)-2,3-dihydro-[1,2,4,3]triazaborolo[4,5-a]pyridin-2-ium-3-uide]
chemical stability in aqueous buffer solution [3]: no decomposition in solution was evident
Φf (photophysical properties; [9]): 0.17
ε (photophysical properties; [9]): 8 600 M^−1cm^−1
λmax (photophysical properties; [9]): 404 nm
λemi (photophysical properties; [10]): 491 nm
Φf (photophysical properties; Acetone, 20 μM sample): 0.17
ε (photophysical properties; Acetone, 20 μM sample): 8 600 M^−1cm^−1
λmax (photophysical properties; Acetone, 20 μM sample): 403 nm
λemi (photophysical properties; [11]): 504 nm
Φf (photophysical properties; CH2Cl2, 20 μM sample): 0.22
ε (photophysical properties; CH2Cl2, 20 μM sample): 9 300 M^−1cm^−1
λmax (photophysical properties; CH2Cl2, 20 μM sample): 408 nm
λemi (photophysical properties; [12]): 497 nm
Φf (photophysical properties; MeOH, 20 μM sample): 0.21
ε (photophysical properties; MeOH, 20 μM sample): 8 500 M^−1cm^−1
λmax (photophysical properties; MeOH, 20 μM sample): 403 nm
λemi (photophysical properties; [6]): 493 nm
Φf (photophysical properties; Toluene, 20 μM sample): 0.07
ε (photophysical properties; Toluene, 20 μM sample): 9 800 M^−1cm^−1
λmax (photophysical properties; Toluene, 20 μM sample): 406 nm
λemi (photophysical properties; [13]): 500 nm
cell membrane permeability (HeLa cells [4]): membrane permeable
solubility in solvents (solubility): soluble in a variety of solvents
toxicity / effects on cell viability (HeLa cells [5]): no toxicity

F[B-]1(F)N2C=C(Cl)C=CC2=N[N+]1=Cc1ccc(-c2cccs2)cc1 [Compound 4]
Φf (photophysical properties; MeOH, 20 μM sample): 0.69
ε (photophysical properties; MeOH, 20 μM sample): 26 800 M^−1cm^−1
λmax (photophysical properties; MeOH, 20 μM sample): 491 nm
λemi (photophysical properties; [6]): 563 nm

F[B-]1(F)N2C=C(Br)C=CC2=N[N+]1=Cc1ccc(-c2cccs2)cc1 [Compound 6, 6-Bromo-3,3-difluoro-2-(4-(thiophen-2-yl)benzylidene)-2,3-dihydro-[1,2,4,3]triazaborolo[4,5-a]pyridin-2-ium-3-uide]
Φf (photophysical properties; MeOH, 20 μM sample): 0.95
ε (photophysical properties; MeOH, 20 μM sample): 32 900 M^−1cm^−1
λmax (photophysical properties; MeOH, 20 μM sample): 482 nm
λemi (photophysical properties; [6]): 562 nm

6-Bromo-3,3-difluoro-2-(4-(thiophen-2-yl)benzylidene)-2,3-dihydro-[1,2,4,3]triazaborolo[4,5-a]pyridin-2-ium-3-uide [Compound 8]
Φf (photophysical properties; MeOH, 20 μM sample): 0.71
ε (photophysical properties; MeOH, 20 μM sample): 26 600 M^−1cm^−1
λmax (photophysical properties; MeOH, 20 μM sample): 490 nm
λemi (photophysical properties; [6]): 562 nm

CO[B-]1(OC)N2C=C(Br)C=CC2=N[N+]1=C(C)C [Compound 21, 6-Bromo-3,3-dimethoxy-2-(propan-2-ylidene)-2,3-dihydro-[1,2,4,3]triazaborolo[4,5-a]pyridin-2-ium-3-uide]
Φf (photophysical properties; [9]): 0.16
ε (photophysical properties; [9]): 12 300 M^−1cm^−1
λmax (photophysical properties; [9]): 404 nm
λemi (photophysical properties; [10]): 492 nm
Φf (photophysical properties; Acetone, 20 μM sample): 0.23
ε (photophysical properties; Acetone, 20 μM sample): 10 800 M^−1cm^−1
λmax (photophysical properties; Acetone, 20 μM sample): 407 nm
λemi (photophysical properties; [11]): 504 nm
Φf (photophysical properties; CH2Cl2, 20 μM sample): 0.20
ε (photophysical properties; CH2Cl2, 20 μM sample): 11 200 M^−1cm^−1
λmax (photophysical properties; CH2Cl2, 20 μM sample): 406 nm
λemi (photophysical properties; [12]): 497 nm
Φf (photophysical properties; MeOH, 20 μM sample): 0.21
ε (photophysical properties; MeOH, 20 μM sample): 12 000 M^−1cm^−1
λmax (photophysical properties; MeOH, 20 μM sample): 403 nm
λemi (photophysical properties; [6]): 492 nm
Φf (photophysical properties; Toluene, 20 μM sample): 0.51
ε (photophysical properties; Toluene, 20 μM sample): 10 600 M^−1cm^−1
λmax (photophysical properties; Toluene, 20 μM sample): 410 nm
λemi (photophysical properties; [13]): 501 nm
cell membrane permeability (HeLa cells [4]): membrane permeable
solubility in solvents (solubility): soluble in a variety of solvents
toxicity / effects on cell viability (HeLa cells [5]): no toxicity

CO[B-]1(OC)N2C=C(I)C=CC2=N[N+]1=C(C)C [Compound 22, 6-Iodo-3,3-dimethoxy-2-(propan-2-ylidene)-2,3-dihydro[1,2,4,3]triazaborolo[4,5-a]pyridin-2-ium-3-uide]
Φf (photophysical properties; MeOH, 20 μM sample): 0.21
ε (photophysical properties; MeOH, 20 μM sample): 9 400 M^−1cm^−1
λmax (photophysical properties; MeOH, 20 μM sample): 400 nm
λemi (photophysical properties; [6]): 476 nm
solubility in solvents (solubility): soluble in a variety of solvents

C#CC1=CN2C(=N[N+](=Cc3ccc(-c4cccs4)cc3)[B-]2(F)F)C=C1 [Compound 14, 6-Ethynyl-3,3-difluoro-2-(4-(thiophen-2-yl)benzylidene)-2,3-dihydro-[1,2,4,3]triazaborolo[4,5-a]pyridin-2-ium-3-uide]
Φf (photophysical properties; MeOH, 20 μM sample): 0.38
ε (photophysical properties; MeOH, 20 μM sample): 36 700 M^−1cm^−1
λmax (photophysical properties; MeOH, 20 μM sample): 481 nm
λemi (photophysical properties; [6]): 572 nm
